ChEMBL document CHEMBL4359902, “Development of novel chromeno[4,3-c]pyrazol-4(2H)-one derivates bearing sulfonylpiperazine as antitumor inhibitors targeting PI3Kα” (Eur J Med Chem, 2019)

Tests used:
[1] = test system: HL-60; experiment: Antiproliferative activity against human HL60 cells assessed as reduction in cell viability after 48 hrs by MTT assay; type: functional, cell-based; settings: HL-60, 48 h
[2] = test system: A549; experiment: Antiproliferative activity against human A549 cells assessed as reduction in cell viability after 48 hrs by MTT assay; type: functional, cell-based; settings: A549, 48 h
[3] = test system: Huh-7; experiment: Antiproliferative activity against human HuH7 cells assessed as reduction in cell viability after 48 hrs by MTT assay; type: functional, cell-based; settings: Huh-7, 48 h
[4] = test system: HCT-116; experiment: Antiproliferative activity against human HCT116 cells assessed as reduction in cell viability after 48 hrs by MTT assay; type: functional, cell-based; settings: HCT-116, 48 h
[5] = target: Phosphatidylinositol 4,5-bisphosphate 3-kinase catalytic subunit beta isoform (Homo sapiens, UniProt P42338); experiment: Inhibition of PI3Kbeta (unknown origin) using diC8-PI(4,5)P2 as substrate incubated for 3 hrs in presence of ATP by fluorescence polarization assay
Phosphatidylinositol 4,5-bisphosphate 3-kinase catalytic subunit beta isoform, sequence (P42338 whole entry, canonical isoform): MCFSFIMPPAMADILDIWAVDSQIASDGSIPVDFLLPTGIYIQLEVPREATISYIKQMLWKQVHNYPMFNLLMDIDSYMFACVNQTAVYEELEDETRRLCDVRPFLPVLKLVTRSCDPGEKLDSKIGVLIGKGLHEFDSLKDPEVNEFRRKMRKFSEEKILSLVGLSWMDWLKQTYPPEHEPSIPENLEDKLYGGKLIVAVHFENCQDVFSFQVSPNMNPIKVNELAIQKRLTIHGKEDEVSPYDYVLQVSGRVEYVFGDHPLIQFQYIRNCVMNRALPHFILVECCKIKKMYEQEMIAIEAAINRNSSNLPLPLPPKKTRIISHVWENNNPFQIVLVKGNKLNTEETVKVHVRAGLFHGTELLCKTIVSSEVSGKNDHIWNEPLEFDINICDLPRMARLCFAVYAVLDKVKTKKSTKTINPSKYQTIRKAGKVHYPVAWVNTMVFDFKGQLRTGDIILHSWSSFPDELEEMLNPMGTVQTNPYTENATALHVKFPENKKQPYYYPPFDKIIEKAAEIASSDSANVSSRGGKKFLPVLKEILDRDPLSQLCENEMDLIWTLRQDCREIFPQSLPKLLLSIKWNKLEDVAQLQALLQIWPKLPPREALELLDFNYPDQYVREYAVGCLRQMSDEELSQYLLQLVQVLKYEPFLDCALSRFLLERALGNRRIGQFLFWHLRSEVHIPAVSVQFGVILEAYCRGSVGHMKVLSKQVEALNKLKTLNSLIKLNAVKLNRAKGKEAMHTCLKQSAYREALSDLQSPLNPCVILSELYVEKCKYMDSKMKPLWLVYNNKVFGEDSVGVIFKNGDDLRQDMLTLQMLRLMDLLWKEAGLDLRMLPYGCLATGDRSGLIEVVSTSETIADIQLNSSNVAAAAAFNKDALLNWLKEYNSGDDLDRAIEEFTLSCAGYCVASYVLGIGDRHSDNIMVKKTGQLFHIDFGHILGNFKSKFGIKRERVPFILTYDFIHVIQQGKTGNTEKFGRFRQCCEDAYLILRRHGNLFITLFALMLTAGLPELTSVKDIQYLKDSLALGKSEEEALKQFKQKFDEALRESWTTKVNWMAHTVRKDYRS
How it was run: (§1)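 Fluorescence polarization competition assay, 10 μL reactions at pH 7: 2.5 mM MgCl₂, 5 mM HEPES, ATP, 10 mM DTT, 50 ng PI3K isoform, diC8-PI(4,5)P2 substrate. After 3 h at room temperature, reactions were chelator-quenched. Phosphoinositide binding protein and fluorophore-labelled tracer were added, then 1 h dark equilibration and polarization read.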

[6] = target: Serine/threonine-protein kinase mTOR (Homo sapiens, UniProt P42345); experiment: Inhibition of mTOR (unknown origin)
[7] = target: T1, Phosphatidylinositol 4,5-bisphosphate 3-kinase catalytic subunit delta isoform (Homo sapiens, UniProt O00329); experiment: Inhibition of PI3Kdelta (unknown origin) using diC8-PI(4,5)P2 as substrate incubated for 3 hrs in presence of ATP by fluorescence polarization assay; how it was run: as §1
T1 sequence (O00329 whole entry): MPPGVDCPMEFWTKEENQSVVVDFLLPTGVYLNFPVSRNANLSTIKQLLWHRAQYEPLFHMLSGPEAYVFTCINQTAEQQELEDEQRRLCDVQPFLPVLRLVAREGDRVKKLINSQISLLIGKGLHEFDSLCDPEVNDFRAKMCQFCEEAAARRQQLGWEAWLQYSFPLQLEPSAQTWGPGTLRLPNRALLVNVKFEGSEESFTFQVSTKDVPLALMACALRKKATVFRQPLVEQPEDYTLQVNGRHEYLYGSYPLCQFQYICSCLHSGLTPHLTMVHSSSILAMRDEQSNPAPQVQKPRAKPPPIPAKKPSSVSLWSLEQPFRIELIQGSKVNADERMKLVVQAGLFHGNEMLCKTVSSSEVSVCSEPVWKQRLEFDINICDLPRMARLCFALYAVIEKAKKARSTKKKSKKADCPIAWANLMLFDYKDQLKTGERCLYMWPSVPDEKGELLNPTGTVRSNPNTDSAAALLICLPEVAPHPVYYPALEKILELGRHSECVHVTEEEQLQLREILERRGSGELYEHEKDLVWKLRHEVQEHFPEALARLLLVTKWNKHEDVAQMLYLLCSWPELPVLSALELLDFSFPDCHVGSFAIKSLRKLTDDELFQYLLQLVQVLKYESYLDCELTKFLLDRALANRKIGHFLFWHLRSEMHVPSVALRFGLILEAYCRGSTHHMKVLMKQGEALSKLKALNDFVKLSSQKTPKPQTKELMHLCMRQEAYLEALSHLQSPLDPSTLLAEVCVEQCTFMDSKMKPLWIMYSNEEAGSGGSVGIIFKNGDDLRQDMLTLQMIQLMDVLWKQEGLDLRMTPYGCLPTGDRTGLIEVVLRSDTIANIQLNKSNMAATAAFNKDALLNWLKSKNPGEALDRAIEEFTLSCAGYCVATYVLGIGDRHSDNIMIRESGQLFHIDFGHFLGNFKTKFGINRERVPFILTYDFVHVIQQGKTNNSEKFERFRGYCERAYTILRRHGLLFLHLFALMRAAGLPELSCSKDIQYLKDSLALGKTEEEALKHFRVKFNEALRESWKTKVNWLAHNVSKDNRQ

[8] = target: Phosphatidylinositol 4,5-bisphosphate 3-kinase catalytic subunit alpha isoform (Homo sapiens, UniProt P42336); experiment: Inhibition of PI3Kalpha (unknown origin) using diC8-PI(4,5)P2 as substrate incubated for 3 hrs in presence of ATP by fluorescence polarization assay; how it was run: as §1
Phosphatidylinositol 4,5-bisphosphate 3-kinase catalytic subunit alpha isoform, sequence (P42336 whole entry, canonical isoform): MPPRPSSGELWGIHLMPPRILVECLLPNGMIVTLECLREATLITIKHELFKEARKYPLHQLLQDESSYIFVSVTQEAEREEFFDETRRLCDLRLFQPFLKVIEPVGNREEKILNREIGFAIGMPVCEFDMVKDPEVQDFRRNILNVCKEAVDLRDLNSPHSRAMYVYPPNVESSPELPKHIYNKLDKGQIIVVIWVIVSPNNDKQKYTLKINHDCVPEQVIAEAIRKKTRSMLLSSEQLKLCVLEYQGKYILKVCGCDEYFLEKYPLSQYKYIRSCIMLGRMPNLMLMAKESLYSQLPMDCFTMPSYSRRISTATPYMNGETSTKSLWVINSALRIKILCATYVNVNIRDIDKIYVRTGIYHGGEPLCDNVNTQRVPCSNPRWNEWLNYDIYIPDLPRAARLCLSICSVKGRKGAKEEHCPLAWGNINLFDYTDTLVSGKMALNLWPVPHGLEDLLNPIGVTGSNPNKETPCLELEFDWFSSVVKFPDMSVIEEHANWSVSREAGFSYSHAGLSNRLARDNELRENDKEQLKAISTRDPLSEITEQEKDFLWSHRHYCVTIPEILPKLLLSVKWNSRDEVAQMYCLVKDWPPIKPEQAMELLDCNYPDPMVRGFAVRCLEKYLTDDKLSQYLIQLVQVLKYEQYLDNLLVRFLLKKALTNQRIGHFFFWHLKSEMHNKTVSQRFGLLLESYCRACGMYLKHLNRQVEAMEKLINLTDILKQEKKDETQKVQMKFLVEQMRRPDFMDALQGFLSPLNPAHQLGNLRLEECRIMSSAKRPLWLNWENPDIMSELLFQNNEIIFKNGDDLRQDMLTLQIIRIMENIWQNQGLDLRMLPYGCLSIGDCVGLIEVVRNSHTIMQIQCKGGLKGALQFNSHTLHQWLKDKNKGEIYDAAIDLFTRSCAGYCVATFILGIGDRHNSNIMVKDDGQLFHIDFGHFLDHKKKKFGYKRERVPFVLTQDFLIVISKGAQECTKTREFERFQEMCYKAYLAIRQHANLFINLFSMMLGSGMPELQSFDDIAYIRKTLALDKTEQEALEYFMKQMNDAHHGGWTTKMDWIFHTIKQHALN

[9] = target: Phosphatidylinositol 4,5-bisphosphate 3-kinase catalytic subunit gamma isoform (Homo sapiens, UniProt P48736); experiment: Inhibition of PI3Kgamma (unknown origin) using diC8-PI(4,5)P2 as substrate incubated for 3 hrs in presence of ATP by fluorescence polarization assay; how it was run: as §1
Phosphatidylinositol 4,5-bisphosphate 3-kinase catalytic subunit gamma isoform, sequence (P48736 whole entry, canonical isoform): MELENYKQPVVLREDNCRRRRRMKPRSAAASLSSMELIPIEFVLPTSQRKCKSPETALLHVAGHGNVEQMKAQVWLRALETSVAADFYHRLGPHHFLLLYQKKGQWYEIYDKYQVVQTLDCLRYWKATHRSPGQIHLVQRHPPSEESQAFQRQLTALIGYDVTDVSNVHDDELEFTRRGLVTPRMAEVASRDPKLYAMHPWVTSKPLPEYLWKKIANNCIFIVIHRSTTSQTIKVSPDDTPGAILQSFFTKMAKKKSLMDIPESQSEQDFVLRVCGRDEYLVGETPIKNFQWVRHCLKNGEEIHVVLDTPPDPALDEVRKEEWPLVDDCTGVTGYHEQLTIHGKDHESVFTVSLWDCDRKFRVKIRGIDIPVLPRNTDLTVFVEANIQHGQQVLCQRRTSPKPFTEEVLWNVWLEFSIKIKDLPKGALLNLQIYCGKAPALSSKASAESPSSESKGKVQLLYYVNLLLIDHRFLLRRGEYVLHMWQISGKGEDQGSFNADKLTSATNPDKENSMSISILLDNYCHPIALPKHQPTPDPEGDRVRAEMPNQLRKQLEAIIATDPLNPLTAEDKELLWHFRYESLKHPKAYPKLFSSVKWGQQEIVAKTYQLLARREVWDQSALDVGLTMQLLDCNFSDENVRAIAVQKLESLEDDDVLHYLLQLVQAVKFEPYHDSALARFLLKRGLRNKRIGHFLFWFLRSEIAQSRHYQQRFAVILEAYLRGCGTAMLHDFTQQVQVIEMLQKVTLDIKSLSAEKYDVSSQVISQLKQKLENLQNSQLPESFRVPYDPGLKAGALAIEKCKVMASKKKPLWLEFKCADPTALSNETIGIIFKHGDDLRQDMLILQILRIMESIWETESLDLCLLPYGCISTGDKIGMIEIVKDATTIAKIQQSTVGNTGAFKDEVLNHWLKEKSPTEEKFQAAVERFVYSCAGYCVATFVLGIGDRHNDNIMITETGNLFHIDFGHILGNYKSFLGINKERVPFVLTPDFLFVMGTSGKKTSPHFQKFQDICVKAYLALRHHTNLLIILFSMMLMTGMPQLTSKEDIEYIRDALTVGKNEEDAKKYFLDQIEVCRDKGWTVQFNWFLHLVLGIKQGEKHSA

[10] = Cytotoxicity against human 293T cells; type: cell-based; settings: HEK-293T cells
[11] = test system: HCT-116; experiment: Antitumour activity against human HCT116 cells xenografted in nude mouse assessed as tumour growth inhibition at 10 mg/kg, ig administered every 3 days for 3 weeks and measured after 3 weeks relative to control; type: functional; settings: HCT-116, po, read-out: TGI
How it was run: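 HCT-116 cells (5 × 10^6 per animal) injected into right flank of nude mice; at ~100 mm³ tumours, randomized into groups of 6. Dosed 10 mg/kg in 5% CMC-Na intragastrically every three days for three weeks; vehicle control 5% CMC-Na. Body weight and tumour size recorded every three days, volume = 0.5 × length × width²; tumours excised and weighed at end. Mean ± SD.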

Compound	IC50 [1] [µM]	IC50 [2] [µM]	IC50 [3] [µM]	IC50 [4] [µM]	IC50 [5] [µM]	IC50 [6] [µM]	IC50 [7] [µM]	IC50 [8] [µM]	IC50 [9] [µM]	CC50 [10] [µM]	inhibition in vivo at 10 mg/kg [11] [%]
O=c1oc2ccccc2c2nn(CN3CCN(S(=O)(=O)CCCCl)CC3)cc12	55.1	52.1	48.5	38							
O=c1oc2ccccc2c2nn(CN3CCN(S(=O)(=O)C4CC4)CC3)cc12	71.4	82	79	69.3							
O=c1oc2ccccc2c2nn(CN3CCN(S(=O)(=O)c4ccccc4)CC3)cc12	22.1	13.9	11.3	7.53							
CC(C)c1cc(C(C)C)c(S(=O)(=O)N2CCN(Cn3cc4c(=O)oc5ccccc5c4n3)CC2)c(C(C)C)c1	0.09	0.09	0.14	0.08	0.21	> 10	0.42	0.042	0.11	332	
Cc1cc(C)c(S(=O)(=O)N2CCN(Cn3cc4c(=O)oc5ccccc5c4n3)CC2)c(C)c1	0.11	0.11	0.3	0.09	0.41	7.44	0.23	0.12	0.14	354	
O=c1oc2ccccc2c2nn(CN3CCN(S(=O)(=O)CCCl)CC3)cc12	78.6	68.7	62.9	45.8							
O=c1oc2ccccc2c2nn(CN3CCN(S(=O)(=O)c4ccc(Br)cc4)CC3)cc12	4.78	3.09	5.08	1.89	9.71	> 10	9.31	8.3	> 10	387	
CCCCS(=O)(=O)N1CCN(Cn2cc3c(=O)oc4ccccc4c3n2)CC1	> 100	> 100	> 100	87.9							
O=c1oc2ccccc2c2nn(CN3CCN(S(=O)(=O)c4ccccc4[N+](=O)[O-])CC3)cc12	8.23	7.66	7.92	4.87	9.14	8.37	6.15	> 10	8.42	372	
O=c1oc2ccccc2c2nn(CN3CCN(S(=O)(=O)C(F)(F)F)CC3)cc12	> 100	> 100	> 100	> 100							
Cc1ccc(C)c(S(=O)(=O)N2CCN(Cn3cc4c(=O)oc5ccccc5c4n3)CC2)c1	0.22	0.48	0.66	0.13	0.85	> 10	1.42	0.3	0.81	397	
O=c1cc(N2CCOCC2)oc2c(-c3ccccc3)cccc12 [LY-294002]						> 10					35.2
